Experimental findings from ChEMBL document CHEMBL4152240, “Synthesis, cytotoxicity and structure-activity relationship of indolizinoquinolinedione derivatives as DNA topoisomerase IB catalytic inhibitors” (2018) are described below.

Calls of active or inactive are those of the source. The rule behind the calls is not given here.

For one experiment, the system named is A549. The experiment can be described thus: Cytotoxicity against human A549 cells assessed as growth inhibition after 72 hrs by MTT assay. Type of experiment: functional. As to conditions: A549, 72 h. In outline:
(§1)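 Five-dose MTT growth assay, compounds predissolved in DMSO, 72 h exposure at 37 C. Cells kept in RPMI-1640 or DMEM, 37 C, 5% CO2, passage 3-6. MTT (1 mg/mL in PBS) added for 4 h, formazan dissolved in DMSO, OD 570 nm. GI50 (50% growth inhibition) by nonlinear regression. Means ± SD, at least three repeats.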
Background: Tetrazolium assays rely on reduction of a dye to a coloured formazan, in cell work by metabolically active cells.

Another experiment relates to HCT-116. The experiment can be described thus: Cytotoxicity against human HCT116 cells assessed as growth inhibition after 72 hrs by MTT assay. Type of experiment: functional. To be noted: HCT-116, 72 h. The method in brief: as §1
Another experiment concerns CCRF-CEM. The experiment in a line: Cytotoxicity against human CCRF-CEM cells assessed as growth inhibition after 72 hrs by MTT assay. Type of experiment: functional. In outline:
as §1

Another experiment relates to DU-145. The experiment in a line: Cytotoxicity against human DU145 cells assessed as growth inhibition after 72 hrs by MTT assay. It is filed as functional. To be noted: DU-145, 72 h. The method in brief:
as §1

The target of experiment [1] is T1, Topoisomerase I (Bos taurus) (UniProt Q2HPH0).
T1 sequence (whole entry): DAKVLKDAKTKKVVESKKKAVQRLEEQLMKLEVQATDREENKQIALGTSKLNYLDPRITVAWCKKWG
The experiment can be described thus: Inhibition of calf thymus TOP1-mediated relaxation of supercoiled pBR322 DNA at 25 uM after 30 mins by agarose gel electrophoresis relative to camptothecin. In outline: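 0.5 µg supercoiled pBR322 in buffer (10 mM Tris-HCl pH 7.5, 50 mM KCl, 5 mM MgCl2, BSA, DTT) with 1 unit calf thymus TOP1, with or without compound (0.2-125 µM), 30 min at 37 C. Run on 0.8% agarose/TBE at 4.6 V/cm for 1.5 h, gel red stained. Activity graded in bands (e.g. +++ 81-120%). At least two independent repeats.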

For the next experiment, the system named is Huh-7. The experiment can be described thus: Cytotoxicity against human HuH7 cells assessed as growth inhibition after 72 hrs by MTT assay. It is filed as functional. As to conditions: Huh-7, 72 h. The method in brief: as §1
For experiment [2], the system named is DNA. The experiment in a line: Induction of unwinding effect of Escherichia coli relaxed pBR322 DNA at 1 to 9 uM preincubated with DNA for 10 mins followed by excess calf thymus TOP1 addition and measured after 30 mins by agarose gel electrophoresis. It is filed as nucleic-acid assay. In outline:
(§2)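 Compound (1, 3, 9 µM) preincubated with pBR322 DNA, supercoiled or relaxed, at room temperature for 10 min. Excess TOP1 then added and incubated 30 min at 37 C. Stopped with SDS/proteinase K. Ethidium bromide (0.3-1.2 mg/L) as positive control. Run on 0.8% agarose in TBE at 4.6 V/cm for 1.5 h, stained with gel red, UV visualized.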

For experiment [3], the system named is DNA. The experiment can be described thus: Induction of unwinding effect of Escherichia coli supercoiled pBR322 DNA at 1 to 9 uM preincubated with DNA for 10 mins followed by excess calf thymus TOP1 addition and measured after 30 mins by agarose gel electrophoresis. Type of experiment: nucleic-acid assay. The method in brief:
as §2

As to `O=C1c2cccnc2C(=O)c2c1c(C(=O)OCCCN1CCCC1)c1c(F)cccn21`, the GI50 (as a rule, the concentration at which growth is held to half of that of the control) came out at 80 nM with A549; 29 nM in the experiment with HCT-116; 510 nM with CCRF-CEM; 92 nM in the experiment on DU-145; 110 nM with Huh-7. In experiment [1], the inhibition (commonly the drop in the measured response relative to a control, in per cent) was in the range of 41 to 80%.

As to `CCOC(=O)c1c2c(n3ccccc13)C(=O)c1ncccc1C2=O`, the GI50 came to 160 nM with A549; 330 nM in the experiment on HCT-116; 680 nM with CCRF-CEM; 93 nM in the experiment with DU-145; 850 nM with Huh-7. Further, the result with DNA [2] and in the experiment on DNA [3] was inactive. The inhibition in experiment [1] was in the range of 81 to 120%.

As to `O=C1c2cnncc2C(=O)c2c1c(C(=O)OCCN1CCOCC1)c1ccccn21`, the GI50 turned out to be 860 nM in the experiment with A549; 3430 nM in the experiment on HCT-116; 1350 nM in the experiment on CCRF-CEM; 1220 nM with DU-145; 2920 nM in the experiment with Huh-7. In addition, the outcome in the experiment with DNA [2] and in the experiment with DNA [3] was inactive. In experiment [1], the inhibition lay in the range of 81 to 120%.

Turning to `CCOC(=O)c1c2c(n3ccc(NC(=O)CCN4CCCC4)cc13)C(=O)c1ncccc1C2=O`, the GI50 in the experiment with A549 was 29300 nM; in the experiment with HCT-116, 1900 nM; in the experiment with CCRF-CEM it was 540 nM; in the experiment with DU-145, 700 nM; with Huh-7, 1800 nM. Besides, the inhibition in experiment [1] was 41 to 80%.

Take `CN1CCN(CCOC(=O)c2c3c(n4cccc(F)c24)C(=O)c2ncccc2C3=O)CC1`: the GI50 with A549 stood at 52 nM; with HCT-116 it was 44 nM; in the experiment with CCRF-CEM, 450 nM; in the experiment with DU-145, 29 nM; with Huh-7 it was 110 nM. Besides, the inhibition in experiment [1] was 41 to 80%.

For the compound `O=C1c2cccnc2C(=O)c2c1c(C(=O)OCCCN1CCOCC1)c1c(Cl)cccn21`, the GI50 in the experiment on A549 amounted to 37500 nM; in the experiment with HCT-116 it was 19100 nM; in the experiment with CCRF-CEM, 68600 nM; in the experiment with DU-145 it was 29100 nM; in the experiment on Huh-7 it was 28400 nM. Also, in experiment [1], the inhibition was less than 40%.

As to `O=C1c2cccnc2C(=O)c2c1c(C(=O)OCCCN1CCOCC1)c1c(F)cccn21`, the GI50 in the experiment on A549 amounted to 230 nM; in the experiment on HCT-116, 38 nM; with CCRF-CEM it was 490 nM; with DU-145, 250 nM; in the experiment with Huh-7, 130 nM. Further, in experiment [1], the inhibition is less than 40%.

Consider `CCOC(=O)c1c2c(n3ccc(NC(=O)CCN4CCCCC4)cc13)C(=O)c1ncccc1C2=O`, for which the 50% growth inhibitory concentration (GI50) in the experiment on A549 was determined as 2650 nM; in the experiment with HCT-116, 1430 nM; in the experiment on CCRF-CEM, 110 nM; with DU-145, 3120 nM; in the experiment on Huh-7, 1150 nM. Also, the result in the experiment with DNA [2] and in the experiment on DNA [3] was inactive. Besides, the inhibition in experiment [1] is 81 to 120%.

Turning to `O=C1c2cccnc2C(=O)c2c1c(C(=O)OCCCN1CCCCC1)c1c(Cl)cccn21`, the GI50 in the experiment on A549 turned out to be 890 nM; in the experiment with HCT-116, 5150 nM; with CCRF-CEM, 5350 nM; in the experiment with DU-145, 1730 nM; with Huh-7, 1320 nM. Besides, in experiment [1], the inhibition lay within 41 to 80%.

Turning to `O=C1c2cccnc2C(=O)c2c1c(C(=O)OCCN1CCOCC1)c1c(F)cccn21`, the GI50 with A549 was found to be 130 nM; with HCT-116 it was 110 nM; with CCRF-CEM it was 1100 nM; with DU-145 it was 230 nM; with Huh-7, 570 nM. Besides, the inhibition in experiment [1] is less than 40%.

In the case of `O=C1c2cccnc2C(=O)c2c1c(C(=O)OCCCN1CCCC1)c1c(Cl)cccn21`, the GI50 in the experiment on A549 worked out at 24500 nM; with HCT-116, 38200 nM; in the experiment on CCRF-CEM, 85300 nM; with DU-145, 8320 nM; in the experiment on Huh-7 it was 12200 nM. Moreover, the inhibition in experiment [1] is less than 40%.

Regarding `O=C1c2nccnc2C(=O)c2c1c(C(=O)OCCN1CCOCC1)c1ccccn21`, the GI50 in the experiment with A549 is 8520 nM; in the experiment with HCT-116 it was 13200 nM; in the experiment with CCRF-CEM, 1610 nM; in the experiment with DU-145, 2550 nM; in the experiment with Huh-7 it was 7330 nM. Further, the inhibition in experiment [1] is 41 to 80%.

In the case of `O=C1c2cccnc2C(=O)c2c1c(C(=O)OCCN1CCCC1)c1c(Cl)cccn21`, the GI50 in the experiment on A549 turned out to be 5390 nM; with HCT-116 it was 10200 nM; in the experiment on CCRF-CEM, 48200 nM; with DU-145, 1580 nM; in the experiment on Huh-7, 2250 nM. Also, the inhibition in experiment [1] was less than 40%.

Regarding `CN1CCN(CCCOC(=O)c2c3c(n4cccc(F)c24)C(=O)c2ncccc2C3=O)CC1`, the GI50 worked out at 21 nM in the experiment on A549; 44 nM in the experiment on HCT-116; 320 nM with CCRF-CEM; 73 nM in the experiment on DU-145; 42 nM in the experiment on Huh-7. Further, the inhibition in experiment [1] was 41 to 80%.

Turning to `CN(C)CCCOC(=O)c1c2c(n3cccc(F)c13)C(=O)c1ncccc1C2=O`, the GI50 in the experiment with A549 worked out at 18 nM; with HCT-116 it was 66 nM; in the experiment on CCRF-CEM, 370 nM; with DU-145 it was 25 nM; with Huh-7 it was 80 nM. Moreover, the outcome in the experiment with DNA [2] and in the experiment with DNA [3] was Active. Further, the inhibition in experiment [1] fell in the range of 81 to 120%.

Consider `O=C1c2cccnc2C(=O)c2c1c(C(=O)OCCN1CCOCC1)c1c(Cl)cccn21`, for which the GI50 came out at 48600 nM in the experiment on A549; 28600 nM in the experiment with HCT-116; 61300 nM with CCRF-CEM; 29500 nM in the experiment with DU-145; 30300 nM in the experiment on Huh-7. In addition, the inhibition in experiment [1] lay within 41 to 80%.

For `CCOC(=O)c1c2c(n3ccc(NC(=O)CCN4CCOCC4)cc13)C(=O)c1ncccc1C2=O`, the GI50 turned out to be 9680 nM with A549; 300 nM in the experiment on HCT-116; 600 nM with CCRF-CEM; 16400 nM in the experiment on DU-145; 340 nM with Huh-7. For the same compound, the outcome with DNA [2] and in the experiment with DNA [3] was inactive. Also, the inhibition in experiment [1] fell in the range of 81 to 120%.

Consider `O=C1c2ncccc2C(=O)c2c1c(C(=O)OCCN1CCOCC1)c1ccccn21`, for which the GI50 in the experiment with A549 amounted to 4520 nM; in the experiment with HCT-116, 11100 nM; in the experiment on CCRF-CEM it was 70500 nM; with DU-145 it was 1200 nM; with Huh-7, 14200 nM. For the same compound, the result in the experiment with DNA [2] and in the experiment on DNA [3] was inactive. The inhibition in experiment [1] is greater than 121%.

With `CN(C)CCOC(=O)c1c2c(n3cccc(F)c13)C(=O)c1ncccc1C2=O`, the GI50 in the experiment with A549 was found to be 27200 nM; in the experiment on HCT-116, 92 nM; in the experiment on CCRF-CEM it was 1090 nM; with DU-145 it was 690 nM; in the experiment with Huh-7, 310 nM. Besides, in experiment [1], the inhibition fell in the range of 41 to 80%.

In the case of `O=C1c2cccnc2C(=O)c2c1c(C(=O)OCCN1CCCCC1)c1c(Cl)cccn21`, the GI50 worked out at 120 nM in the experiment with A549; 310 nM in the experiment with HCT-116; 390 nM with CCRF-CEM; 2520 nM with DU-145; 170 nM with Huh-7. For the same compound, the result in the experiment with DNA [2] and with DNA [3] was Active. In addition, the inhibition in experiment [1] was greater than 121%.

`CCOC(=O)c1c2c(n3ccc(NC(=O)CCN(C)C)cc13)C(=O)c1ncccc1C2=O`: the GI50 is 19600 nM in the experiment on A549; 1750 nM in the experiment with HCT-116; 290 nM in the experiment on CCRF-CEM; 2270 nM in the experiment on DU-145; 1650 nM in the experiment on Huh-7. The inhibition in experiment [1] was in the range of 41 to 80%.
